Compounds with a hit are over-represented: about 3.9% of the library has one in this group of screens.
M1 PAM = positive allosteric modulators of human M1 muscarinic receptor. P11229. CHO-K1 hM1, Fluo-8 calcium fluorescence, ACh EC20; 0% = ACh EC20, 100% = maximal ACh. activation, % at 3 µM. 360,000 compounds, 0.088% hits; in the data active means activation above about 19%, passing the limit was not always enough
TAAR1 agonist = agonists of human TAAR1; activation, % at 3 µM; Q96RJ0; AID 624467; CHO RD-HGA16 TAAR1, Fluo-8 calcium fluorescence; vehicle wells 0%, saturating PEA agonist 100%; 360,000 compounds, 0.99% hits;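 active means activation above the mean activation of all test compounds in the run plus 3 SD, cut at about 38% in these data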
Target sequence (Q96RJ0 whole entry, looked up): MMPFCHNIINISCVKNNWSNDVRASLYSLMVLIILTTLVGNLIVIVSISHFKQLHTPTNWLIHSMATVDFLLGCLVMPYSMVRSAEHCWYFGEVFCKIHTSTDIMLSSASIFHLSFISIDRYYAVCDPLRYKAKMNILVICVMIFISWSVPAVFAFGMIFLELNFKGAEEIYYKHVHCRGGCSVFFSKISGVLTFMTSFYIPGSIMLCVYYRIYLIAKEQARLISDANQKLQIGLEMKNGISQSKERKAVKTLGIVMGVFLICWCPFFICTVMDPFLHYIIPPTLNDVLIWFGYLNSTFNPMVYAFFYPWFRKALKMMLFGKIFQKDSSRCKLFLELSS
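Assay system – CHO-derived RD-HGA16 cells with stable Gα16 and human TAAR1 · Compound dosing – one-point dosing at 3 µM (nominal) · Incubation – 17-24 h seeding, 75 min 37 °C dye, 30 min RT · Measured by – kinetic Fluo-8 calcium fluorescence · Control set – DMSO vehicle as 0%, PEA at EC100 as 100% · Repeats – single well for each compound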
TAAR1 antag = human TAAR1 antagonism. Q96RJ0. CHO RD-HGA16 TAAR1, Fluo-8 calcium fluorescence, antagonist. inhibition, % at 3 µM. 360,000 compounds, 1.5% hits. AID 624466;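 active means inhibition above a per-plate cutoff, the mean inhibition of test compounds on that plate plus 3 SD, cut at about 49% in these data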;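 further: 0% = DMSO plus EC80 beta-PEA response and 100% = DMSO alone without agonist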
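Test system: hTAAR1-expressing CHO RD-HGA16 cells, Gα16-coupled; Probe or stimulus: EC80 β-phenethylamine stimulus; Compound dosing: single nominal final test compound concentration of 3 µM; Timing: 140 s kinetic read after compound, 140 s after agonist; Signal: Fluo-8 calcium-sensitive fluorescence; Measure: % inhibition of agonist calcium response; Controls: DMSO and EC80 PEA controls.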
m5-HT2A agonist = activates the mouse 5-HT2A serotonin receptor; P35363; CHO-K1 mHTR2A beta-arrestin complementation, luminescence; percent of 30 µM serotonin response; activation, % at 7.6 µM; 360,000 compounds, 0.66% hits; AID 624169;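 active means activation above a run cutoff, the mean activation of all tested compounds plus 3 SD, cut at about 14% in these data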;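 further: 0% = plate median of compound wells and 100% = 30 µM serotonin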
M1 antag = antagonists of human M1 muscarinic receptor. P11229. CHO-K1 hM1, Fluo-8 calcium fluorescence, ACh EC80 antagonist. inhibition, % at 3 µM. 360,000 compounds, 1.3% hits;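 active means percent inhibition above its own plate's cutoff, namely the mean of that plate's compound wells plus 3 SD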;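 further: peak over basal fluorescence ratio during 140 s after agonist addition; 0% = ACh EC80 plus DMSO and 100% = DMSO alone without agonist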
M1 ag = activates human CHRM1 receptor; P11229; CHO-K1 hM1, Fluo-8 calcium fluorescence, agonist mode; 0% DMSO, 100% acetylcholine EC100; activation, % at 3 µM; 360,000 compounds, 0.33% hits; AID 588814;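 active means activation above the run's mean compound activation plus 3 SD, cut at about 16% in these data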;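 further: peak over basal fluorescence ratio within a 140 s kinetic read after compound addition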
Starred values were filed as active, the others as inactive; · = not tested or not shown.

SMILES	M1 PAM	TAAR1 agonist	TAAR1 antag	m5-HT2A agonist	M1 antag	M1 ag
CCc1nn2c(N3CCOCC3)cc(C)nc2c1-c1ccccc1	2	3	2	4	-7	-1
Cc1cc(C)c2c(CC(=O)NC3CCS(=O)(=O)C3)coc2c1 (stereo unspecified)	10	0	-15	-6	-9	-2
C=CCSc1nc2sc3c(c2c(=O)n1-c1ccccc1)CCN(C)C3	-23	1	-28	8	37*	-8
COc1cc(/C=C2\SC(=S)N(NC(=O)c3ccncc3)C2=O)ccc1O	-3	7	-2	-3	3	4
CCOC(=O)c1ccc(Nc2nc(C(=O)OCC)nc3ccccc23)cc1	-1	3	41	-2	1	-3
Cc1ccc(CNc2nc(N)c([N+](=O)[O-])c(NCCO)n2)cc1	2	8	-1	-6	-3	5
O=C1CSC(c2ccc([N+](=O)[O-])cc2)N1CCN1CCCCC1 (stereo unspecified)	3	0	3	-4	-8	19*
COC(CNC(=O)c1ccc2c(c1)nc(C)n2-c1cccc(F)c1)OC	-4	7	-5	0	-1	-4
COc1ccc(N(C)S(=O)(=O)c2cccc(C(=O)OCC(=O)c3c(N)n(C)c(=O)n(C)c3=O)c2)cc1	-23	18	73*	1	42*	6
O=C1ON(Cc2ccccc2)C(c2ccccc2)N1c1ccccc1 (stereo unspecified)	0	0	20	2	-5	-1
CNC(=O)CSc1nnc(-c2ccco2)n1-c1cccc(OC)c1	5	1	0	-2	-10	-5
CCCCn1nnnc1C(c1ccccc1)N1CCN(C/C=C/c2ccccc2)CC1 (stereo unspecified)	-26	-1	-16	-8	53*	-7
CC[N+](C)(CC)CCOC(=O)C(O)(c1ccccc1)C1CCCCC1 (stereo unspecified)	-26	0	3	-2	98*	-7
CCCCn1c(-c2csc3c2CCC(C)C3)n[nH]c1=S (stereo unspecified)	-21	7	33	6	47*	-8
O=C(c1cc2c(s1)-c1ccccc1S(=O)(=O)C2)N1CCN(Cc2ccccc2)CC1	2	13	51*	-1	-8	1
O=C(Nc1ccccc1)Nc1nnc(Cc2ccc(F)cc2)s1	7	12	-23	-1	9	0
O=C(c1ccc(F)cc1F)N1CCCN(c2nc(-c3ccccc3)ns2)CC1	-1	0	5	0	1	-2
O=C(NCc1ccc(Cl)cc1)C1CCCN1C(=O)Nc1ccc(F)cc1 (stereo unspecified)	9	6	-8	-2	-14	-4
COc1ccc(CN2CCc3ccc(NC(=O)CCc4ccccc4OC)cc3C2)c(O)c1	-34	6	59*	-8	24	-11
Cc1nn(-c2ccccc2)cc1/C=N/NC(N)=S	31*	1	-20	-6	-7	5
Cc1cccc(C)c1NC(=O)C1(C)CN(S(C)(=O)=O)CC(=O)N1CCc1c[nH]c2ccccc12 (stereo unspecified)	·	3	3	2	·	·
CCOC(=O)N1CCN(CCC(=O)c2ccc(Cl)cc2)CC1	2	37*	-6	6	-7	16
O=c1c2ccc(F)cc2sn1-c1ccccc1	-1	49*	8	8	-12	16*
COc1ccc(COc2cc(-c3cccc(OC)c3)nc3ccc(NC(=O)c4ccccc4)cc23)cc1	-16	8	53*	0	21	-5
Cc1cc(N/N=C/c2ccc(Cl)cc2)nc(NCc2ccccc2)n1	-3	40*	34	-9	3	-8
SMILES	M1 PAM	TAAR1 agonist	TAAR1 antag	m5-HT2A agonist	M1 antag	M1 ag
COc1cc(/C=C/C(=O)c2ccc(C)c([N+](=O)[O-])c2)cc(OC)c1O	2	45*	14	-3	0	3
CCCCc1cc2ccccc2c(OCCN(C)C)n1	-28	35	-5	-18	56*	-7
O=C(c1cccc(S(=O)(=O)N2CCOCC2)c1)N1CCN(C/C=C/c2ccccc2)CC1	-27	1	-25	-11	98*	-8
COC(=O)c1ccc(-c2c(-c3ccccc3)ncc3cc(F)ccc23)cc1	0	3	11	-4	-2	-5
CC(C)COC(=O)NCCOC(=O)Nc1cccc(Cl)c1	-16	6	23	5	25*	4
Cc1c(CN2CCC(CO)(Cc3cccc(C(F)(F)F)c3)CC2)c2ccccc2n1C	-26	20	5	-8	26*	-8
CC(C)(C)[C@H]1COC(=O)[C@@H](Cc2ccc(F)cc2)CC/C=C/C[C@@H](CC(=O)N[C@@H](CO)Cc2ccccc2)C(=O)N1	2	19	52*	-2	8	-5
Cc1cccc(OCC(=O)NCC(=O)N/N=C/c2c(C)[nH]c3ccccc23)c1	1	8	52*	-2	-4	-1
O=C(Nc1ccc(Br)cc1)c1ccc(F)c(S(=O)(=O)NCc2cccs2)c1	-19	12	4	1	34*	-2
CCCc1nnc(NC(=O)CCC(=O)N2CCN(Cc3ccc(OC)c(F)c3)CC2)s1	-21	2	-4	3	49*	-4
Cc1ccc2nc(N3CCN(C)CC3)c(C#N)cc2c1	6	24	-1	-4	13	-4
CN1C[C@@H]2C(c3ccccc3)C3(c4cccnc4)CC2(C3)[C@H]1c1ccccc1 (stereo partly specified)	-34	1	-7	-1	97*	-11
COc1ccccc1Nc1nc(N)nc(CN2CCC(Cc3ccccc3)CC2)n1	-15	3	-12	-4	16	-5
CC1Oc2ccccc2N(CC(=O)N2CCCCCC2)C1=O (stereo unspecified)	10	2	2	1	-2	-2
Cc1sc2ncnc(SCC(=O)NC(=O)c3cccn3C)c2c1C	3	1	-3	1	-5	-3
COc1ccc(C)cc1NC(=O)CSc1nnc2ccc(-c3ccncc3)nn12	-16	4	-33	-1	28*	-7
O=C(Nc1ccccc1Cl)c1cc(C2CCCCN2C(=O)CCCc2ccccc2)on1 (stereo unspecified)	6	3	-2	1	-8	-1
COc1ccc(COc2cc(-c3cccc(OC)c3)nc3ccc(NC(=O)c4ccc(OC)cc4)cc23)cc1	-15	10	61*	-3	20	-5
CC(=O)c1cccc(NC(=O)C2CCCN2S(=O)(=O)c2cccc3cccnc23)c1 (stereo unspecified)	3	5	-20	8	-8	-1
CN(C)CCNc1nc2sc3c(c2c(=O)n1Cc1ccccc1)CCCCC3	-30	25	16	6	73*	-11

Bioassay records: PubChem, The Scripps Research Institute Molecular Screening Center
